Molecules are shown by their SMILES.

Data set [1] concerns Plasmodium falciparum. Put plainly: Antiplasmodial activity against chloroquine/pyrimethamine-resistant Plasmodium falciparum K1 assessed as growth inhibition after […] by [3H]-hypoxanthine incorporation assay. It counts as functional, organism-based. An outline of the steps:
(§1)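 Tested against the chloroquine- and pyrimethamine-resistant K1 strain, with chloroquine as the standard drug. Growth was read by [3H]hypoxanthine incorporation. IC50 was taken from graphically plotted dose–response curves and averaged over at least two independent assays run in duplicate.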

The nature of data set [2]: Inhibition of recombinant Plasmodium falciparum FabI using crotonoyl-CoA as substrate assessed as consumption of NADH after 10 mins. Summed up: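 Recombinant PfFabI inhibition was followed spectrophotometrically. IC50 is the concentration giving 50% inhibition, reported as the mean of three independent experiments.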
Data set [3] can be described thus: Selectivity index, ratio of IC50 for rat L6 cells to IC50 for chloroquine/pyrimethamine-resistant Plasmodium falciparum K1. Type of data set: toxicity, cell-based. The settings on record: rat L6 cells (cytotoxicity) versus Plasmodium falciparum K1, read-out: Ratio IC50. An outline of the steps:
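Ratio of the rat L6 cell growth-inhibition IC50 to the P. falciparum K1 IC50, calculated per WHO/TDR guidelines. Each cell IC50 is the average of at least two independent assays run in duplicate.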

The test system of another data set is L6. The experiment in a line: Cytotoxicity against rat L6 cells assessed as growth inhibition after 72 hrs by fluorometric analysis. It counts as cell-based. The note with it: L6, 72 h. Summed up:
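Mammalian L6 cell growth inhibition; IC50 taken as the average of at least two independent assays, each run in duplicate.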

The target in data set [4] is T1, 3-oxoacyl-(Acyl-carrier protein) reductase (Plasmodium falciparum (isolate 3D7), UniProt Q8I2S7).
T1 sequence (Q8I2S7 whole entry): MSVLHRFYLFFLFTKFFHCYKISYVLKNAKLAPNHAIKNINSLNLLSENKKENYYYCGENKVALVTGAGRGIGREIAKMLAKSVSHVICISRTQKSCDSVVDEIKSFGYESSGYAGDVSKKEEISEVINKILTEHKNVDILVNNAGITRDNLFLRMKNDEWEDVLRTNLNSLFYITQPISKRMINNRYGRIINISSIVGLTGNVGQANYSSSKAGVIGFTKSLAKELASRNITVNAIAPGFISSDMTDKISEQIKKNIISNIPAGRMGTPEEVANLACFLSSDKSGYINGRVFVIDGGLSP
The experiment in a line: Inhibition of recombinant Plasmodium falciparum 3D7 FabG using acetoacetyl-CoA as substrate after 10 mins in presence of NADPH.

For a further data set, the target named is T2, Fatty acid synthase (Plasmodium falciparum, UniProt Q965D7).
T2 sequence (Q965D7 whole entry): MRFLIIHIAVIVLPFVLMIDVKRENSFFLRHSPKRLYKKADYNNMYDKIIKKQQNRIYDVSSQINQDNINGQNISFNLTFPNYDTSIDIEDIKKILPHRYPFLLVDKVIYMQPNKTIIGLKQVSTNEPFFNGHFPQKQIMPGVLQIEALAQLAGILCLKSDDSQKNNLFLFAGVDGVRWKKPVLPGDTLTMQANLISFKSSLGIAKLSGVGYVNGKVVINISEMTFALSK
The experiment in a line: Inhibition of recombinant Plasmodium falciparum FabZ using crotonoyl-CoA as substrate after 10 mins. An outline of the steps:
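Recombinant enzymes PfFabG and PfFabZ were used. IC50 is the concentration giving 50% inhibition, reported as the mean of three independent experiments.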

Data set [5] deals with Plasmodium falciparum. Put plainly: Antiplasmodial activity against asexual blood stage form of Plasmodium falciparum assessed as growth inhibition after 72 hrs by [3H]-hypoxanthine incorporation assay. It counts as functional, organism-based. An outline of the steps:
as §1

Data set [6] can be described thus: Inhibition of Plasmodium falciparum FabI using crotonoyl-CoA as substrate by UV-Vis spectrophotometric analysis in presence of NADH. Summed up:
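Recombinant PfFabI enzyme, spectrophotometric read-out; IC50 (concentration giving 50% inhibition) reported as the mean of three independent experiments.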

On to `O=c1ccc2cc(Oc3ccc(Cl)cc3O)ccc2o1`, for which the IC50 was 10.7 µM in the data set on Plasmodium falciparum [1], 0.63 µM in data set [2] and 96.2 µM in the data set with L6. For the same compound, in data set [3], the selectivity ratio turned out to be 9.

As for `Cc1cc(=O)oc2ccc(Oc3ccc(Cl)cc3O)cc12`, the IC50 is 15.6 µM in the data set on Plasmodium falciparum [1], 14.2 µM in data set [2] and 35.5 µM with L6. The selectivity ratio in data set [3] came out at 2.2.

For `CCc1cc(=O)oc2ccc(Oc3ccc(Cl)cc3O)cc12`, the IC50 is 5.6 µM in the data set with Plasmodium falciparum [1], 11 µM in data set [2] and 142 µM in the data set with L6. Further, the selectivity ratio in data set [3] was 25.6.

On to `O=c1ccc2ccc(Oc3ccc(Cl)cc3O)cc2o1`, for which the results for the concentration for half-maximal inhibition (IC50) (in the data set on Plasmodium falciparum [1]; in data set [2]; with L6) were 9.3 µM, 2.7 µM and 188 µM, respectively. Besides, in data set [3], the selectivity ratio amounted to 20.1.

On to `Cc1cc(=O)oc2cc(Oc3ccc(Cl)cc3O)ccc12`, for which the IC50 in data set [4] was > 100 µM; with Plasmodium falciparum [1], 9.5 µM; in data set [2], 0.25 µM; on Fatty acid synthase, > 100 µM; with L6, 85.9 µM. The selectivity ratio in data set [3] was determined as 9.

Take `CCc1cc(=O)oc2cc(Oc3ccc(Cl)cc3O)ccc12`: the IC50 in data set [4] is > 100 µM; in the data set with Plasmodium falciparum [1], 5.7 µM; in data set [2], 0.27 µM; on Fatty acid synthase, > 100 µM; with L6 it was 84.8 µM. Moreover, in data set [3], the selectivity ratio was 14.9.

Take `O=c1oc2ccccc2cc1Oc1ccc(Cl)cc1O`: the half-maximal inhibitory concentration (IC50) is > 100 µM in data set [4]; 15 µM with Plasmodium falciparum [1]; 5.5 µM in data set [2]; > 100 µM on Fatty acid synthase; 108 µM in the data set with L6. The selectivity ratio in data set [3] was determined as 7.2.

For the compound `O=c1oc2ccc(O)cc2cc1Oc1ccc(Cl)cc1O`, the IC50 in data set [4] is > 100 µM; in the data set on Plasmodium falciparum [1] it was > 15 µM; in data set [2] it was 14 µM; on Fatty acid synthase it was > 100 µM; in the data set on L6, 134 µM.

With `O=c1oc2cc(O)ccc2cc1Oc1ccc(Cl)cc1O`, the IC50 was 99 µM in data set [4]; > 15 µM in the data set with Plasmodium falciparum [1]; 6 µM in data set [2]; 16.3 µM at Fatty acid synthase; 144 µM in the data set with L6.

For `O=c1oc2cc(O)cc(O)c2cc1Oc1ccc(Cl)cc1O`, the IC50 is > 100 µM in data set [4]; > 15 µM with Plasmodium falciparum [1]; 44 µM in data set [2]; 90 µM at Fatty acid synthase; 128 µM with L6.

Consider `Cc1c(Oc2ccc(Cl)cc2O)c(=O)oc2ccccc12`, for which the IC50 was > 100 µM in data set [4]; > 15 µM in the data set on Plasmodium falciparum [1]; 12 µM in data set [2]; 13 µM at Fatty acid synthase; 51.5 µM in the data set with L6.

Turning to `Cc1c(Oc2ccc(Cl)cc2O)c(=O)oc2cc(O)ccc12`, the IC50 in data set [4] was > 100 µM; in the data set with Plasmodium falciparum [1], > 15 µM; in data set [2], 15 µM; at Fatty acid synthase, 28 µM; with L6, 96.3 µM.

`O=c1oc2cc(O)ccc2cc1-c1ccc(Oc2ccc(Cl)cc2O)cc1`: the IC50 is > 100 µM in data set [4]; 8 µM with Plasmodium falciparum [1]; 0.45 µM in data set [2]; 10 µM at Fatty acid synthase; 41 µM in the data set with L6. The selectivity ratio in data set [3] is 5.1.

For `O=C(O[C@@H]1Cc2c(O)cc(O)cc2O[C@@H]1c1cc(O)c(O)c(O)c1)c1cc(O)c(O)c(O)c1` [EPIGALOCATECHIN GALLATE], the IC50 on Fatty acid synthase amounted to 0.03 µM.

For the compound `COc1cc([C@@H]2c3cc4c(cc3[C@H](O)[C@H]3COC(=O)[C@H]23)OCO4)cc(OC)c1OC` [PODOFILOX], the IC50 with L6 turned out to be 0.006 µM.

For the compound `Oc1cc(Cl)ccc1Oc1ccc(Cl)cc1Cl` [TRICLOSAN], the IC50 with Plasmodium falciparum [1] turned out to be 1.51 µM; in data set [2], 0.05 µM; with Plasmodium falciparum [5], 1 µM; in data set [6], 0.05 µM.

Values taken from ChEMBL document CHEMBL2424603, “Design, synthesis, and biological and crystallographic evaluation of novel inhibitors of Plasmodium falciparum enoyl-ACP-reductase (PfFabI)” (J Med Chem, 2013).
